Data as given in ChEMBL document CHEMBL1134413, “Effect of N-alkyl and N-alkenyl substituents in noroxymorphindole, 17-substituted-6,7-dehydro-4,5alpha-epoxy-3,14-dihydroxy-6,7:2',3'-indolomorphinans, on opioid receptor affinity, selectivity, and efficacy” (J Med Chem, 2001).

Assays:
[1] = molecular target: T1, Delta-type opioid receptor (Mus musculus, UniProt P32300); assay: Displacement of [3H]DADLE at delta-opioid receptor
[2] = molecular target: T2, Kappa-type opioid receptor (Cavia porcellus, UniProt P41144); assay: Displacement of [3H]U-69593 at opioid receptor kappa 1
T2 sequence (P41144 whole entry): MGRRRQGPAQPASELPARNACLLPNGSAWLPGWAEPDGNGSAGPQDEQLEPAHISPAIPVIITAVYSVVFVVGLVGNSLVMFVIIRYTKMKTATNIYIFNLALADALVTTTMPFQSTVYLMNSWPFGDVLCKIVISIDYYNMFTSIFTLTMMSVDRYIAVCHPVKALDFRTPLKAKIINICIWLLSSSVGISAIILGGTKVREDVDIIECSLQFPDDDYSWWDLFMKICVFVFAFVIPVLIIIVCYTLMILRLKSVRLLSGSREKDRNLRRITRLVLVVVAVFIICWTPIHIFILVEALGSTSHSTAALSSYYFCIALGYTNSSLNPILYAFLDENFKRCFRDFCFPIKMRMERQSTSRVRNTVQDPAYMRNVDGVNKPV

Mu-type opioid receptor [3] = molecular target: T3, Mu-type opioid receptor (Rattus norvegicus, UniProt P33535); assay: Displacement of [3H]DAMGO at mu-opioid receptor
T3 sequence (P33535 whole entry): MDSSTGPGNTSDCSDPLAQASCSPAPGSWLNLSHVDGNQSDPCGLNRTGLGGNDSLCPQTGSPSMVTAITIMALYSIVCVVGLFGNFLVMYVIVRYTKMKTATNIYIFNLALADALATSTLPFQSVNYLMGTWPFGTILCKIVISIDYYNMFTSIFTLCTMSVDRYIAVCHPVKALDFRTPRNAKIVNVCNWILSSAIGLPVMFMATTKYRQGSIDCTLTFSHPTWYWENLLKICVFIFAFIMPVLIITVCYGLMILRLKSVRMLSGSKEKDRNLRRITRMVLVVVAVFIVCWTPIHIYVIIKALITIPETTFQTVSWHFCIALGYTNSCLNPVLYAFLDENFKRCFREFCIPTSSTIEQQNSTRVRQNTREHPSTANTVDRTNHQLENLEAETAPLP

[4] = molecular target: T2, Kappa-type opioid receptor; assay: Antagonist activity of compound on U50,488H stimulated [35S]GTP-gamma-S binding to opioid receptor kappa 1; assay type: functional
Mus musculus [5] = organism: Mus musculus; assay: Antagonist activity of compound in mouse vas deferens tested with DPDPE; assay type: functional
Outline: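 Isolated mouse vas deferens. Antagonism is measured against the δ agonist DPDPE and expressed as Ke (nM). Agonist activity is recorded separately as percent inhibition of contraction height at a single stated concentration.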

Mu-type opioid receptor [6] = molecular target: T3, Mu-type opioid receptor; assay: Antagonist activity of compound on agonist stimulated [35S]GTP-gamma-S binding on mu-opioid receptor; assay type: functional
Cavia porcellus [7] = organism: Cavia porcellus; assay: Antagonist activity of compound in GPI/LMMP tested with PL-017; assay type: functional
Outline: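 Guinea pig ileum longitudinal muscle/myenteric plexus preparation. Antagonism is measured against the μ agonist PL-017 and expressed as Ke (nM). Agonist activity is recorded separately as percent inhibition of contraction height at a single stated concentration.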

Cavia porcellus [8] = organism: Cavia porcellus; assay: Percentage inhibition of contraction height in guinea pig ileum longitudinal muscle myenteric plexus (GPI/LMMP) 1 uM; assay type: functional
Outline: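 Agonist effect read in isolated guinea pig ileum longitudinal muscle/myenteric plexus preparation as percent inhibition of contraction height, at one test concentration.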

[9] = molecular target: T1, Delta-type opioid receptor; assay: Antagonist activity of compound on agonist stimulated [35S]GTP-gamma-S binding on delta-opioid receptor; assay type: functional
Mus musculus [10] = organism: Mus musculus; assay: Percentage inhibition of contraction height in mouse vas deferens (MVD) at 100 nM; assay type: functional
Outline: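 Agonist effect read in isolated mouse vas deferens preparation as percent inhibition of contraction height, at one test concentration.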

[11] = molecular target: T1, Delta-type opioid receptor; assay: Antagonist activity of compound on SNC 80 stimulated [35S]GTP-gamma-S binding to delta-opioid receptor; assay type: functional
Mu-type opioid receptor [12] = molecular target: T3, Mu-type opioid receptor; assay: Antagonist activity of compound on DAMGO stimulated [35S]GTP-gamma-S binding to mu-opioid receptor; assay type: functional
Mus musculus [13] = organism: Mus musculus; assay: Percentage inhibition of contraction height in mouse vas deferens (MVD) at 1 uM; assay type: functional

T1 sequence (P32300 whole entry): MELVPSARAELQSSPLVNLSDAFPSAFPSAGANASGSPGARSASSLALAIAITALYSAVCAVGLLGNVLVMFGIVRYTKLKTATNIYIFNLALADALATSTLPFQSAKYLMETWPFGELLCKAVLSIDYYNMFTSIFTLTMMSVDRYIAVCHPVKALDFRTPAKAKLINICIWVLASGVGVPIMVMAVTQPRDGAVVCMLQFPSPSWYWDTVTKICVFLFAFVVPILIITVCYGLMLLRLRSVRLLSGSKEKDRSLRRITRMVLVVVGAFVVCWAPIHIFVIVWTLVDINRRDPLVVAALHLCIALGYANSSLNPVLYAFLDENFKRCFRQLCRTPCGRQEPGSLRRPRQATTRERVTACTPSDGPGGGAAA

Row | SMILES | Ki [1] [nM] | Ki [2] [nM] | Ki (Mu-type opioid receptor [3]) [nM] | further results
1 | CC(C)CN1CC[C@]23c4c5ccc(O)c4O[C@H]2c2[nH]c4ccccc4c2C[C@@]3(O)[C@H]1C5 | 3.8 | 650 | 2600 | 
2 | CCCN1CC[C@]23c4c5ccc(O)c4O[C@H]2c2[nH]c4ccccc4c2C[C@@]3(O)[C@H]1C5 | 2 | 380 |  | 
3 | CC(C)=CCN1CC[C@]23c4c5ccc(O)c4O[C@H]2c2[nH]c4ccccc4c2C[C@@]3(O)[C@H]1C5 | 25 | 3200 | 2800 | 
4 | CC(C)N1CC[C@]23c4c5ccc(O)c4O[C@H]2c2[nH]c4ccccc4c2C[C@@]3(O)[C@H]1C5 | 33 | 6200 | > 6600 | 
5 | CCCCCCN1CC[C@]23c4c5ccc(O)c4O[C@H]2c2[nH]c4ccccc4c2C[C@@]3(O)[C@H]1C5 | 26 | 3100 | 4600 | 
6 | CCCCN1CC[C@]23c4c5ccc(O)c4O[C@H]2c2[nH]c4ccccc4c2C[C@@]3(O)[C@H]1C5 | 8.4 | 900 | 1300 | 
7 | CCCCCN1CC[C@]23c4c5ccc(O)c4O[C@H]2c2[nH]c4ccccc4c2C[C@@]3(O)[C@H]1C5 | 16 | 2000 | 2800 | 
8 | C/C=C/CN1CC[C@]23c4c5ccc(O)c4O[C@H]2c2[nH]c4ccccc4c2C[C@@]3(O)[C@H]1C5 | 7.4 | 960 | 1200 | Ki [4]: 118 nM; Ke (Mus musculus [5]): 26 nM; Ki (Mu-type opioid receptor [6]): 30 nM; Ke (Cavia porcellus [7]): 5500 nM; Inhibition (Cavia porcellus [8]): 22%; Ki [9]: 0.68 nM; inhibition at 0.1 µM (Mus musculus [10]): 12%
9 | CC(C)CCN1CC[C@]23c4c5ccc(O)c4O[C@H]2c2[nH]c4ccccc4c2C[C@@]3(O)[C@H]1C5 | 4.8 | 670 | 1300 | 
10 | CCN1CC[C@]23c4c5ccc(O)c4O[C@H]2c2[nH]c4ccccc4c2C[C@@]3(O)[C@H]1C5 | 5 | 3000 | 2500 | Ki [4]: > 1000 nM; Ke (Mus musculus [5]): 9.6 nM; Ki [11]: 3.2 nM; Ki (Mu-type opioid receptor [12]): 290 nM; Ke (Cavia porcellus [7]): 96 nM; Inhibition (Cavia porcellus [8]): 1.2%; inhibition at 0.1 µM (Mus musculus [10]): 9%
11 | CCCCCCCN1CC[C@]23c4c5ccc(O)c4O[C@H]2c2[nH]c4ccccc4c2C[C@@]3(O)[C@H]1C5 | 79 | > 7000 | 4600 | 
12 | Cl.Oc1ccc2c3c1O[C@H]1c4[nH]c5ccccc5c4C[C@@]4(O)[C@@H](C2)N(CC2CC2)CC[C@]314 [NALTRINDOLE HYDROCHLORIDE] | 0.22 | 30 |  | Ki [4]: 4.7 nM; Ke (Mus musculus [5]): 0.49 nM; inhibition at 1 µM (Mus musculus [13]): 16%; Ke (Cavia porcellus [7]): 43 nM; Inhibition (Cavia porcellus [8]): 18%; Ki [9]: 0.03 nM
13 | CN1CC[C@]23c4c5ccc(O)c4O[C@H]2c2[nH]c4ccccc4c2C[C@@]3(O)[C@H]1C5 [OXYMORPHINDOLE] |  |  | 66 | 
